pIC50: −log10 of the molar value.

Among the data in BindingDB's records for doi:10.1021/jm500521n (Saarland University, 2014) are IC50 values, retold here.

This experiment concerns the target T1, Nitric oxide synthase, inducible (Mus musculus, UniProt P29477).
T1 sequence (P29477 whole entry): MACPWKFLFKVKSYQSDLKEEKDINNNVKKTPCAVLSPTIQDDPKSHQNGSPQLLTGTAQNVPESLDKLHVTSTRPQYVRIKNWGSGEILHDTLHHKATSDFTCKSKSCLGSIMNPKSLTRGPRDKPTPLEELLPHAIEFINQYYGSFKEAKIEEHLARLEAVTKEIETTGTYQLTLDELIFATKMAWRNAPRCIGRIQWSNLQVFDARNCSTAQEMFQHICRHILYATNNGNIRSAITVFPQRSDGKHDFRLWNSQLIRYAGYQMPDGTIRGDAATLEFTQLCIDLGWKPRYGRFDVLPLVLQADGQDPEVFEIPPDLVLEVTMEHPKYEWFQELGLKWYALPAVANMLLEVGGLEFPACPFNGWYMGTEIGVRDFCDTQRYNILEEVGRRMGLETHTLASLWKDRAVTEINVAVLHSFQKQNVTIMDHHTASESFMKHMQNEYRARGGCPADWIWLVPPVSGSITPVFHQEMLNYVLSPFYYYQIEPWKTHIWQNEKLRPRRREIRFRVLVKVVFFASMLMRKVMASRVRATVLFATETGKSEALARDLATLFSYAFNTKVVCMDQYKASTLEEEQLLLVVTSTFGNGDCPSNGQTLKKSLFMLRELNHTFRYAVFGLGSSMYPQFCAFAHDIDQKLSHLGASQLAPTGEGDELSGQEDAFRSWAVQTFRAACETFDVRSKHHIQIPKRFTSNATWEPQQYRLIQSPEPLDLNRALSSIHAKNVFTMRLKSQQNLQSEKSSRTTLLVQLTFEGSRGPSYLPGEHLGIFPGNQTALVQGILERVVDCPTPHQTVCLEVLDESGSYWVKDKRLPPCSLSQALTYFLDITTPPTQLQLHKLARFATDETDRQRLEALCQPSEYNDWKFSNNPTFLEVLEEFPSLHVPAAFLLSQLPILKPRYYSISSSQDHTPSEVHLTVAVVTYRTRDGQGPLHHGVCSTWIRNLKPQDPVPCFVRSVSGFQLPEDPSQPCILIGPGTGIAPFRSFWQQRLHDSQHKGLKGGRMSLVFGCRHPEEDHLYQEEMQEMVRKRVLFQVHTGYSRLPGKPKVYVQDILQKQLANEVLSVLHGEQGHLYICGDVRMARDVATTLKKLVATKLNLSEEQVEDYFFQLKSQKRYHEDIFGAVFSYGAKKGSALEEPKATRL
Description: Inhibition of iNOS induction in mouse RAW264.7 cells assessed as NO production. Summed up: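 RAW 264.7 cells seeded at 8 × 10⁴ per well in DMEM/10% FBS and grown 2 days. Then exposed to LPS with compound or DMSO for 20 h. Supernatant nitrite measured by Griess reaction (sulfanilamide/NED) at 550 nm minus 620 nm background, quantified against a sodium nitrite standard curve. At least four experiments in triplicate.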
`CC(C)(C)C1=NN(c2ccc(Cl)cc2)C(c2ccc(O)cc2)C1` (stereo not given): the pIC50 (commonly the negative decadic logarithm of the IC50, by convention in mol/L) was 5.12.
Under `CC(C)(C)C1=NN(c2cccc(Cl)c2)C(c2ccc(F)c(O)c2)C1` (stereo not given) stands 5.34.
As for `COc1cc(C=CC(=O)CC(=O)C=Cc2ccc(O)c(OC)c2)ccc1O`, the negative-log IC50 (pIC50) is 6.10.
In the case of `Oc1ccc(C2CC(c3cccs3)=NN2c2ccc(C(F)(F)F)cc2)cc1` (stereo not given), the pIC50 was 5.62.
Consider `Oc1ccc(C2CC(c3cccs3)=NN2c2ccc(Br)cc2)cc1` (stereo not given), for which the pIC50 was 5.47.
